IC50 and Ratio IC50 data for 60 compounds are collected here from ChEMBL document CHEMBL1153941, “Synthesis, molecular modeling, and selective inhibitory activity against human monoamine oxidases of 3-carboxamido-7-substituted coumarins” (J Med Chem, 2009).

For assay [1], the target named is T1, Amine oxidase [flavin-containing] A (Homo sapiens, UniProt P21397).
T1 sequence (P21397 whole entry): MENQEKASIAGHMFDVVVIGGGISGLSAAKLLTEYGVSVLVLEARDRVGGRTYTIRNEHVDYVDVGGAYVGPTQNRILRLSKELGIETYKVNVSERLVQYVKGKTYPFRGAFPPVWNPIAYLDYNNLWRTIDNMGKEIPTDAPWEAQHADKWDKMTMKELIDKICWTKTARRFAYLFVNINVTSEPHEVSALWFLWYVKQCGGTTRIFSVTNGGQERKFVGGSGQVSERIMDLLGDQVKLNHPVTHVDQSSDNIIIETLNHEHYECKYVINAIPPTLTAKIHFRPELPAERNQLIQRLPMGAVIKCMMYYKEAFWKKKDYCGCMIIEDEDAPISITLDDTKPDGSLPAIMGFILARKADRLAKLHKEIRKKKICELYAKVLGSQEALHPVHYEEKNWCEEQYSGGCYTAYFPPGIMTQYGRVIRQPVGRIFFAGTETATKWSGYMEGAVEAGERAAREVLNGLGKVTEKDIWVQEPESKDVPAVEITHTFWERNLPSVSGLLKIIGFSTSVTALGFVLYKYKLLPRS
Put plainly: Inhibition of human recombinant MAOA expressed in BTI-TN-5B1-4 cells assessed as effect on H2O2 production from para-tyramine by fluorimetric method. The format is cell-based.

Assay [2] deals with T2, Amine oxidase [flavin-containing] B (Homo sapiens, UniProt P27338).
T2 sequence (P27338 whole entry): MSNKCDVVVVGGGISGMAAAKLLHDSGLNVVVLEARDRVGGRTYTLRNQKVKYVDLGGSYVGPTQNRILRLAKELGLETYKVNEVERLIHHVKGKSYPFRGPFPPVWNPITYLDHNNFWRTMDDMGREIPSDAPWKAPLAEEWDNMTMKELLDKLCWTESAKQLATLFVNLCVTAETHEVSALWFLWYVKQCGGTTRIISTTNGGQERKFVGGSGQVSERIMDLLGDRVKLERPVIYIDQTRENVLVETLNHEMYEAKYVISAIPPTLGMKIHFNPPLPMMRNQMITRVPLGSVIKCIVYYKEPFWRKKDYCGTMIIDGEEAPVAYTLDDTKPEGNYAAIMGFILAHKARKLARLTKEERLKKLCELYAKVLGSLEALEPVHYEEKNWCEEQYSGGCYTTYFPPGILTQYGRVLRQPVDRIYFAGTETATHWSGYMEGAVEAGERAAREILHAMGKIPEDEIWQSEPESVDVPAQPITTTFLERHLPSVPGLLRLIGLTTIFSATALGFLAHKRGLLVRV
Put plainly: Inhibition of human recombinant MAOB expressed in BTI-TN-5B1-4 cells assessed as effect on H2O2 production from para-tyramine at 100 uM by fluorimetric method. The format is cell-based. An outline of the steps: (§1)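 Enzyme and test drug were preincubated 15 min at 37 °C in 0.05 M sodium phosphate, pH 7.4. Final 1 mM p-tyramine, 200 µM Amplex Red and 1 U/mL HRP were then added. Resorufin fluorescence (ex 545/em 590 nm) was read over 15 min, minus enzyme-free background. Top concentration tested was 100 µM.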

The species named for assay [3] is Homo sapiens. As to the kind of experiment: Selectivity index, ratio of IC50 for human recombinant MAOA to IC50 for human recombinant MAOB.
Assay [4] deals with T1, Amine oxidase [flavin-containing] A. As to the kind of experiment: Inhibition of human recombinant MAOA expressed in BTI-TN-5B1-4 cells assessed as effect on H2O2 production from para-tyramine at 100 uM by fluorimetric method. The class given is cell-based. An outline of the steps: as §1
The target of assay [5] is T2, Amine oxidase [flavin-containing] B. As to the kind of experiment: Inhibition of human recombinant MAOB expressed in BTI-TN-5B1-4 cells assessed as effect on H2O2 production from para-tyramine at 1 mM by fluorimetric method. The format is cell-based. An outline of the steps: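 Drugs preincubated with enzyme 15 min, 37 °C, 0.05 M sodium phosphate pH 7.4. Amplex Red 200 µM, HRP 1 U/mL, p-tyramine 1 mM (final) added. Resorufin fluorescence (ex 545/em 590 nm) read over 15 min at 37 °C, enzyme-free background subtracted.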

Where only a bound is given, the exact number is not on record here.

On to `Cc1cccc(Cl)c1NC(=O)c1cc2ccc(OCc3ccc(F)cc3)cc2oc1=O`, for which the IC50 in assay [1] turned out to be 59.6 µM.

As to `O=C(Nc1ccc(F)cc1)c1cc2ccccc2oc1=O`, the IC50 in assay [1] was 13.1 µM. Regarding `O=C(Nc1ccccc1Cc1ccccc1)c1cc2ccc(OCc3ccc(F)cc3)cc2oc1=O`, the figures for the IC50 in assay [1] and in assay [2] were 55.8 µM and “Not Active”, respectively. The Ratio IC50 in assay [3] is less than 0.56. In the case of `Cc1cc(C)cc(NC(=O)c2cc3ccccc3oc2=O)c1`, in assay [1], the IC50 was 17.6 µM.

`COc1ccc(NC(=O)c2cc3ccccc3oc2=O)cc1OC`: the IC50 in assay [1] stood at 9.45 µM.

As to `CC(C)c1ccc(NC(=O)c2cc3ccc(OCc4ccc(F)cc4)cc3oc2=O)cc1`, the 50% inhibitory concentration (IC50) entry in assay [4] and in assay [2] was “Not Active” in each case. As for `O=C(NCc1ccccc1)c1cc2ccc(OCc3ccccc3)cc2oc1=O`, the concentration for half-maximal inhibition (IC50) entry in assay [4] is given as “Not Active”.

For `O=C(Nc1cccc(F)c1)c1cc2ccccc2oc1=O`, the IC50 entry in assay [4] was “Not Active”. On to `N#Cc1c(F)c(F)c(NC(=O)c2cc3ccccc3oc2=O)c(F)c1F`, for which the 50% inhibitory concentration (IC50) in assay [1] was found to be 16 µM. On the same count and under the same terms, to `O=C(Nc1ccccc1)c1cc2ccccc2oc1=O` belongs 13.1 µM. Regarding `CN(C(=O)c1cc2ccccc2oc1=O)c1ccccc1`, in assay [4], the IC50 entry was “Not Active”. Take `CC(C)c1ccc(NC(=O)c2cc3ccc(OCc4ccccc4)cc3oc2=O)cc1`: the half-inhibitory concentration (IC50) in assay [1] was found to be 60.9 µM. Regarding `N#Cc1c(F)c(F)c(NC(=O)c2cc3ccc(OCc4ccc(F)cc4)cc3oc2=O)c(F)c1F`, in assay [1], the IC50 amounted to 58.5 µM. As for `O=C(Nc1cccc(C(F)(F)F)c1)c1cc2ccccc2oc1=O`, the half-inhibitory concentration (IC50) result in assay [4] is “Not Active”. `COc1cc(NC(=O)c2cc3ccccc3oc2=O)cc(OC)c1`: the 50% inhibitory concentration (IC50) in assay [1] came to 61.5 µM. For `CC(C)NC(=O)c1cc2ccc(OCc3ccccc3)cc2oc1=O`, the values for the IC50 in assay [1] and in assay [2] were 63.5 µM and “Not Active”, respectively. In addition, the Ratio IC50 in assay [3] was less than 0.63. Consider `O=C(Nc1c(F)c(F)nc(F)c1F)c1cc2ccccc2oc1=O`, for which the IC50 in assay [1] worked out at 11.4 µM. As for `O=C(Cl)c1ccc(NC(=O)c2cc3ccccc3oc2=O)cc1`, the results for the IC50 in assay [1] and in assay [2] were 9.67 µM and “Not Active”, respectively. The Ratio IC50 in assay [3] was less than 0.1.

Regarding `O=C(Nc1ccc(O)cc1)c1cc2ccccc2oc1=O`, in assay [4], the IC50 entry was “Not Active”. Same read-out and setting: to `NCCNC(=O)c1cc2ccccc2oc1=O` belongs “Not Active”. On to `CCOC(=O)c1ccc(NC(=O)c2cc3ccccc3oc2=O)cc1`, for which the figures for the 50% inhibitory concentration (IC50) in assay [1] and in assay [2] were 16 µM and “Not Active”, respectively. In addition, the Ratio IC50 in assay [3] was less than 0.16. Take `COc1ccc(NC(=O)c2cc3ccccc3oc2=O)cc1`: the IC50 entry in assay [4] is recorded as “Not Active”. As for `O=C(c1cc2ccccc2oc1=O)N(c1ccccc1)c1ccccc1`, the IC50 entry in assay [4] and in assay [2] was “Not Active” in each case. As to `COc1cccc(NC(=O)c2cc3ccccc3oc2=O)c1`, the IC50 result in assay [4] is reported as “Not Active”. The same measure, in the same setting: to `O=C(NCc1ccccc1)c1cc2ccccc2oc1=O` belongs “Not Active”. Turning to `COc1ccc(NC(=O)c2cc3ccc(OCc4ccccc4)c(C)c3oc2=O)cc1OC`, the 50% inhibitory concentration (IC50) in assay [1] turned out to be 48.9 µM. Still for that read-out and setting: then `N#Cc1c(F)c(F)c(NC(=O)c2cc3ccc(OCc4ccccc4)cc3oc2=O)c(F)c1F`, with 61.4 µM; and `Cc1ccc(NC(=O)c2cc3ccccc3oc2=O)cc1`, with 19.5 µM.

On to `O=C(NCCN1CCOCC1)c1ccc(Cl)cc1` [MOCLOBEMIDE], for which, in assay [5], the half-inhibitory concentration (IC50) result was “Not Active”. Consider `O=C(NC1CCCCC1)c1cc2ccccc2oc1=O`, for which the concentration for half-maximal inhibition (IC50) entry in assay [4] was “Not Active”. On to `COc1ccc(NC(=O)c2cc3ccc(OCc4ccc(F)cc4)cc3oc2=O)cc1OC`, for which the IC50 in assay [1] is 49.2 µM. Turning to `COc1ccc(NC(=O)c2cc3ccc(OCc4ccccc4)cc3oc2=O)cc1OC`, in assay [4], the IC50 result was “Not Active”. For the compound `O=C(NC1CCCCC1)c1cc2ccc(OCc3ccccc3)cc2oc1=O`, in assay [4], the IC50 entry is recorded as “Not Active”. For the compound `Cc1cccc(C)c1NC(=O)c1cc2ccccc2oc1=O`, the IC50 in assay [1] came to 9.79 µM.

`O=C(NNc1ccccc1)c1cc2ccc(OCc3ccccc3)cc2oc1=O`: the IC50 in assay [1] was 41.4 µM. Same read-out and setting: then `O=C(O)c1ccc(NC(=O)c2cc3ccccc3oc2=O)cc1`, with 9.97 µM. With `CN(Cc1ccccc1)C(=O)c1cc2ccccc2oc1=O`, the half-inhibitory concentration (IC50) entry in assay [4] and in assay [2] was “Not Active” in each case. As for `Cc1cccc(NC(=O)c2cc3ccccc3oc2=O)c1`, the half-inhibitory concentration (IC50) in assay [1] stood at 14.5 µM. Consider `CSc1ccc(NC(=O)c2cc3ccccc3oc2=O)cc1`, for which the IC50 in assay [1] came to 14.8 µM. Still for that read-out and setting: then `Cc1ccc(NC(=O)c2cc3ccccc3oc2=O)c(C)c1`, with 12.3 µM.

`O=C(Nc1c(F)cccc1F)c1cc2ccccc2oc1=O`: the concentration for half-maximal inhibition (IC50) in assay [1] was found to be 12.8 µM. For the compound `Cc1cccc(Cl)c1NC(=O)c1cc2ccccc2oc1=O`, in assay [4], the IC50 entry is recorded as “Not Active”. For the compound `COc1cc(NC(=O)c2cc3ccc(OCc4ccc(F)cc4)cc3oc2=O)cc(OC)c1`, the half-inhibitory concentration (IC50) in assay [1] came out at 52.6 µM. Same read-out and setting: then `CC(C)CNC(=O)c1cc2ccc(OCc3ccccc3)cc2oc1=O`, with 58.6 µM. For `O=C(Nc1ccccc1Cc1ccccc1)c1cc2ccccc2oc1=O`, the IC50 entry in assay [4] is recorded as “Not Active”.

On to `CS(=O)(=O)c1ccc(NC(=O)c2cc3ccccc3oc2=O)cc1`, for which, in assay [1], the IC50 worked out at 9.33 µM. For the compound `CN(C(=O)c1cc2ccc(OCc3ccccc3)cc2oc1=O)c1ccccc1`, the half-inhibitory concentration (IC50) result in assay [4] was “Not Active”. In the case of `Cc1cccc(Cl)c1NC(=O)c1cc2ccc(OCc3ccccc3)cc2oc1=O`, the IC50 in assay [1] turned out to be 49.7 µM. For the compound `O=C(NCCc1ccccc1)c1cc2ccccc2oc1=O`, the concentration for half-maximal inhibition (IC50) entry in assay [4] and in assay [2] was “Not Active” throughout. Take `Cc1cccc(NC(=O)c2cc3ccccc3oc2=O)c1C`: the IC50 in assay [1] came to 20.6 µM. In the case of `CCc1ccc(NC(=O)c2cc3ccccc3oc2=O)cc1`, the half-inhibitory concentration (IC50) in assay [1] worked out at 15.7 µM. Turning to `O=C(Nc1ccccc1Cc1ccccc1)c1cc2ccc(OCc3ccccc3)cc2oc1=O`, in assay [1], the IC50 was 51.9 µM. Turning to `O=C(Nc1c(F)c(F)c(F)c(F)c1F)c1cc2ccccc2oc1=O`, in assay [4], the half-maximal inhibitory concentration (IC50) entry was “Not Active”. In the case of `C#CCNC(=O)c1cc2ccccc2oc1=O`, the half-maximal inhibitory concentration (IC50) result in assay [4] and in assay [2] was “Not Active” throughout.

Regarding `CC(C)CNC(=O)c1cc2ccccc2oc1=O`, the IC50 entry in assay [4] is listed as “Not Active”. In the case of `Cc1ccc(C)c(NC(=O)c2cc3ccccc3oc2=O)c1`, in assay [1], the IC50 was determined as 15.9 µM.

In the case of `COc1cc(NC(=O)c2cc3ccc(OCc4ccccc4)cc3oc2=O)cc(OC)c1`, the IC50 in assay [1] worked out at 52.9 µM. Still for that read-out and setting: to `CC(C)c1ccc(NC(=O)c2cc3ccccc3oc2=O)cc1` belongs 15.1 µM. Turning to `CC(C)NC(=O)c1cc2ccccc2oc1=O`, the IC50 result in assay [4] is “Not Active”.

Take `Cc1ccc(NC(=O)c2cc3ccccc3oc2=O)cc1C`: in assay [1], the concentration for half-maximal inhibition (IC50) amounted to 18.8 µM.
